The source of these data is ChEMBL document CHEMBL4261626, “Design, synthesis, and effects of novel phenylpyrimidines as glucagon receptor antagonists” (Bioorg Med Chem, 2018).

The nature of data set [1]: (§1) Cytotoxicity against C57BL/6N mouse primary hepatocytes assessed as cell viability at 20 uM after 24 hrs by CCK8 assay. In kind it is cell-based, Hepatocyte. Conditions: C57BL/6N, primary hepatocytes, read-out: Activity. In outline: (§2)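 Hepatocytes were isolated by portal-vein perfusion and Percoll gradient from 10-week male C57BL/6N mice. Cells were seeded at 1×10^4/well and exposed to 20 μM compound in cell plating reagent for 24 h. CCK-8 was then added for 2 h at 37 °C and absorbance read at 450 nm. Three independent experiments, each in triplicate.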
On the technique in general: Tetrazolium dyes change colour on reduction, which living cells bring about.

Data set [2] has as its target T1, Glucagon receptor (Homo sapiens, UniProt P47871). Description: Antagonist activity at human glucagon receptor expressed in CHO-K1 GCGR Gs cells assessed as inhibition of glucagon-induced cAMP accumulation at 10 uM pre-incubated for 10 mins before glucagon and forskolin addition and further incubated for 30 mins by luminescence-based assay. In kind it is functional, cell-based. Conditions: in the assay text read “pre-incubated for 15 mins” for “pre-incubated for 10 mins”. The gist of the method:
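CHO-K1 GCGR Gs cells were seeded at 1×10^4/well. The next day they were pre-treated with compound at 10 μM in PBS for 15 min at 37 °C, 5% CO₂. Then 0.1 nM glucagon plus 10 μM forskolin was added for a further 30 min. cAMP was read by HitHunter enzyme-complementation luminescence. Three independent experiments.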
(In general: Cyclic AMP is a second messenger, typically raised through Gs and lowered through Gi signalling.)

Data set [3] relates to Mus musculus. Description: Antihyperglycemic activity in db/db mouse assessed as reduction in blood glucose level at 50 mg/kg, po administered once per day for 4 weeks and measured after 12 hrs fasting. The data set is classed as functional, organism-based. The gist of the method:
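Male db/db mice were obtained at 6 weeks; only animals with blood glucose over 400 mg/dL were used. They were dosed 50 mg/kg by oral intubation once daily for 4 weeks, in 9% cremophore with 10% DMSO in sterile water. Fasting blood glucose was read by glucometer after a 12 h fast at week 4. n=7/group.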

Data set [4] addresses T1, Glucagon receptor. Put plainly: Antagonist activity at human glucagon receptor expressed in CHO-K1 GCGR Gs cells assessed as inhibition of glucagon-induced cAMP accumulation pre-incubated for 10 mins before glucagon and forskolin addition and further incubated for 30 mins by luminescence-based assay. In kind it is functional, cell-based. Conditions: in the assay text read “pre-incubated for 15 mins” for “pre-incubated for 10 mins”. The gist of the method:
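Glucagon-receptor CHO-K1 GCGR Gs cells (1×10^4/well, plated the day before) were exposed to compound at 0.0001–100 μM in PBS for 15 min at 37 °C. Cells were then stimulated with 0.1 nM glucagon and 10 μM forskolin for 30 min. cAMP was measured by HitHunter luminescence. IC50 was fitted from three independent determinations.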

The subject of data set [5] is Hepatocyte. Description: Inhibition of glucagon-induced glucose production in C57BL/6N mouse primary hepatocytes grown under gluconeogenic medium at 20 uM after 30 mins by glucose assay reagent-based glucose oxidase method. The data set is classed as functional. As to conditions: 0.5 h. In outline: (§3)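 Primary mouse hepatocytes were plated at 2.5×10^5/well. After 24 h they were washed and held 3 h in glucose-free DMEM. Compound (20 μM screen, or 1–100 μM series) was then added with 20 mM sodium lactate, 2 mM sodium pyruvate and 10 nM glucagon. Medium glucose was assayed by kit after 30 min and normalized to cellular protein. Five independent experiments, each in triplicate.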

In data set [6] the test system is Hepatocyte. Put plainly: Inhibition of glucagon-induced glucose production in C57BL/6N mouse primary hepatocytes grown under gluconeogenic medium after 30 mins by glucose assay reagent-based glucose oxidase method. In kind it is functional, cell-based. In outline: as §3
The test system of data set [7] is Hepatocyte. Description: Inhibition of glucagon-induced glucose production in C57BL/6N mouse primary hepatocytes grown under gluconeogenic medium at 10 uM after 30 mins by glucose assay reagent-based glucose oxidase method. The data set is classed as functional, cell-based. The gist of the method:
as §3

Data set [8] concerns Hepatocyte. The data set is described as §1. As to conditions: hepatocytes, 24 h, 20 µM. In kind it is cell-based. The gist of the method: as §2
Data set [9] concerns Hepatocyte. Description: Inhibition of glucagon-induced glucose production in C57BL/6N mouse primary hepatocytes grown under gluconeogenic medium at 20 uM after 3 hrs by glucose assay reagent-based glucose oxidase method. The data set is classed as functional, cell-based. The gist of the method:
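Mouse primary hepatocytes in glucose-free DMEM were given 20 μM compound for 3 h with 10 nM glucagon, 2 mM sodium pyruvate and 20 mM sodium lactate. Medium glucose was measured by glucose assay kit 30 min after glucagon. Three independent experiments.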

In data set [10] the test system is Mus musculus. Description: Antihyperglycemic activity in db/db mouse assessed pretreated at 50 mg/kg, po administered via intubation once per day for 4 weeks followed by fasting for 5 hrs before second administration at 50 mg/kg via oral gavage and subsequent glucagon challenge after 1 hr and measured durimng 15 to 60 mins post glucagon injection. In kind it is functional, organism-based. The gist of the method:
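Diabetic db/db mice were dosed orally at 50 mg/kg daily for 4 weeks (vehicle 9% cremophore/10% DMSO in sterile water). They were then fasted 5 h and re-dosed 50 mg/kg by gavage. After 1 h they received glucagon 15 μg/kg i.p. Blood glucose was measured at 15, 30, 45 and 60 min. n=4–6/group.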

Activity calls are given as the source filed them. No cut-off for these calls is given here.

T1 sequence (P47871 whole entry): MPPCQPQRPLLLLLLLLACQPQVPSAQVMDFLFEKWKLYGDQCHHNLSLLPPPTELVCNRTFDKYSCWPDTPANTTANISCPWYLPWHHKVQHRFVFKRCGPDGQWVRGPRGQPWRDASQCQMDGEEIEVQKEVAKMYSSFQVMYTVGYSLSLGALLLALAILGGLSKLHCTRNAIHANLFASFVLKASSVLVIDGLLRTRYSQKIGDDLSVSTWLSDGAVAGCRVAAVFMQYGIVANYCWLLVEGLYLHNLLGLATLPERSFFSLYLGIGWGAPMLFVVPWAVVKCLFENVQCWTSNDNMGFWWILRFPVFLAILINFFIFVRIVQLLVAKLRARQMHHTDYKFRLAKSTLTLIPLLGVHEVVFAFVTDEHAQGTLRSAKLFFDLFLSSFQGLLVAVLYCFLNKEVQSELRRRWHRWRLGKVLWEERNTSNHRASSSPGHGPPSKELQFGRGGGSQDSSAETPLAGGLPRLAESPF

One may read the inhibition as the change of the read-out against control, counted positive when it falls. On to `CCCCC(Oc1ncc(-c2cccc(Cl)c2)cn1)c1ccc(C(=O)NCCC(=O)O)cc1` (configuration not stated), for which, in [1], the viability at 24 h, 20 µM was more than 80%. Besides, the inhibition on Glucagon receptor [2] was more than 60%.
`CCC(CC)C(=O)Nc1sc2c(c1C#N)CCC(C(C)(C)CC)C2` (configuration not stated): in data set [1], the viability at 24 h, 20 µM was more than 80%. The inhibition at Glucagon receptor [2] was more than 60%.
On to `Cc1cc(O[C@@H](CCC(F)(F)F)c2ccc(C(=O)NCCC(=O)O)cc2)cc(C)c1-c1ccc(C(C)(C)C)cc1`, for which the outcome in the data set on Mus musculus [3] was inactive.
For orientation: IC50 means the concentration that gives 50% inhibition. With `CCCCC(Oc1ncc(-c2ccc(C(C)(C)C)cc2)cn1)c1ccc(C(=O)NCCC(=O)O)cc1` (configuration not stated), the viability at 24 h, 20 µM in data set [1] is more than 80%. Also, the inhibition on Glucagon receptor [2] was more than 60%; in the data set on Hepatocyte [6], “Dose-dependent effect”. Moreover, the IC50 at Glucagon receptor [4] was found to be 6 µM. In the data set on Hepatocyte [5], the inhibition at 20 µM was more than 60%. Moreover, in the data set with Hepatocyte [7], the inhibition result is “Active”.
Take `CCCCC(Oc1ncc(-c2ccc(CC)cc2)cn1)c1ccc(C(=O)NCCC(=O)O)cc1` (configuration not stated): the viability at 24 h, 20 µM in data set [1] is more than 80%. The inhibition at Glucagon receptor [2] is more than 60%. Besides, the IC50 at Glucagon receptor [4] stood at 17.7 µM. The inhibition at 20 µM with Hepatocyte [5] was more than 60%.
In the case of `CCCC[C@@H](Oc1ncc(-c2ccccc2)cn1)c1ccc(C(=O)NCCC(=O)O)cc1`, the Activity entry in the data set on Hepatocyte [8] is recorded as “Non-Toxic”. For the same compound, the IC50 at Glucagon receptor [4] came out at 9.3 µM. Further, the inhibition entry in the data set on Hepatocyte [9] is “Active”. Also, the result in the data set with Mus musculus [3] and in the data set on Mus musculus [10] was Active.
On to `CCCCC(Oc1ncc(-c2ccc(Cl)cc2)cn1)c1ccc(C(=O)NCCC(=O)O)cc1` (configuration not stated), for which the viability at 24 h, 20 µM in [1] is more than 80%. Further, the inhibition on Glucagon receptor [2] is more than 60%.
Take `CCCCC(Oc1ncc(-c2ccc(C(F)(F)F)cc2)cn1)c1ccc(C(=O)NCCC(=O)O)cc1` (configuration not stated): the viability at 24 h, 20 µM in data set [1] is more than 80%. For the same compound, the inhibition at Glucagon receptor [2] is more than 60%.
Consider `CCCCC(Oc1ncc(-c2ccccc2)cn1)c1ccc(C(=O)NCCC(=O)O)cc1` (configuration not stated), for which the viability at 24 h, 20 µM in data set [1] was more than 80%. The results for the inhibition on Glucagon receptor [2] and in the data set with Hepatocyte [6] were more than 60% and “Dose-dependent effect”, respectively. The IC50 on Glucagon receptor [4] turned out to be 4.1 µM. This compound also registered an inhibition at 20 µM with Hepatocyte [5] of more than 60%. The inhibition result with Hepatocyte [7] is “Active”.
On to `CCCCC(Oc1ncc(-c2ccc(Oc3ccccc3)cc2)cn1)c1ccc(C(=O)NCCC(=O)O)cc1` (configuration not stated), for which the viability at 24 h, 20 µM in data set [1] was more than 80%. At Glucagon receptor [2], the inhibition is more than 60%. At Glucagon receptor [4], the IC50 turned out to be 8.2 µM. In the data set on Hepatocyte [5], this compound gave an inhibition at 20 µM of more than 60%.
On to `CCCC[C@H](Oc1ncc(-c2ccccc2)cn1)c1ccc(C(=O)NCCC(=O)O)cc1`, for which the Activity entry in the data set with Hepatocyte [8] is recorded as “Toxic”. In addition, on Glucagon receptor [4], the IC50 came out at 8.5 µM. Also, the inhibition entry in the data set with Hepatocyte [9] is “Active”. Further, the outcome with Mus musculus [3] and with Mus musculus [10] was Active.
With `CCCCC(Oc1ncc(-c2cc(Cl)cc(Cl)c2)cn1)c1ccc(C(=O)NCCC(=O)O)cc1` (configuration not stated), the viability at 24 h, 20 µM in data set [1] is more than 80%. For the same compound, the inhibition on Glucagon receptor [2] is more than 60%; with Hepatocyte [6] it was “Dose-dependent effect”. In addition, the 50% inhibitory concentration (IC50) on Glucagon receptor [4] worked out at 6.9 µM. The compound further had an inhibition at 20 µM in the data set on Hepatocyte [5] of more than 60%.
For `CCCC[C@H](Oc1ncc(-c2ccc(C(C)(C)C)cc2)cn1)c1ccc(C(=O)NCCC(=O)O)cc1`, the Activity result in the data set on Hepatocyte [8] is on record as “Toxic”. Besides, the inhibition entry in the data set with Hepatocyte [9] is “inactive”.
Consider `CCCC[C@@H](Oc1ncc(-c2ccc(C(C)(C)C)cc2)cn1)c1ccc(C(=O)NCCC(=O)O)cc1`, for which the Activity result in the data set with Hepatocyte [8] is “Toxic”. In addition, the inhibition result in the data set on Hepatocyte [9] was “inactive”.
Consider `CCCCC(Oc1ncc(-c2ccc(C(F)(F)F)cc2F)cn1)c1ccc(C(=O)NCCC(=O)O)cc1` (configuration not stated), for which the viability at 24 h, 20 µM in [1] was more than 80%. In addition, the inhibition on Glucagon receptor [2] is more than 60%.
For the compound `CCCCC(Oc1ncc(-c2ccccc2Cl)cn1)c1ccc(C(=O)NCCC(=O)O)cc1` (configuration not stated), the viability at 24 h, 20 µM in [1] was more than 80%. In addition, at Glucagon receptor [2], the inhibition is more than 60%.
